Laboratory results taken from ChEMBL document CHEMBL4270513, “Replacement of Arg with Nle and modified D-Phe in the core sequence of MSHs, Ac-His-D-Phe-Arg-Trp-NH2, leads to hMC1R selectivity and pigmentation” (Eur J Med Chem, 2018).
The source made the active and inactive calls. The calls are words filed in the database; no cut-off is given here. Square brackets hold non-standard residues; d marks the D form. Peptide text beside a SMILES is read from it. dPhe(4-CF3) = N[C@H](Cc1ccc(C(F)(F)F)cc1)C(=O)O; dPhe(4-Br) = N[C@H](Cc1ccc(Br)cc1)C(=O)O; dPhe(4-Cl) = N[C@H](Cc1ccc(Cl)cc1)C(=O)O; dPhe(4-F) = N[C@H](Cc1ccc(F)cc1)C(=O)O; d2Nal = N[C@H](Cc1ccc2ccccc2c1)C(=O)O; Nle = CCCC[C@H](N)C(=O)O

What was measured:
[1] = target: T1, Melanocyte-stimulating hormone receptor (Homo sapiens, UniProt Q01726); assay: Displacement of [125I]-[Nle4,d-Phe7]-alpha-MSH from human MC1R expressed in HEK293 cells after 40 mins by gamma counting analysis; assay type: cell-based
[2] = target: T1, Melanocyte-stimulating hormone receptor; assay: Agonist activity at human MC1R expressed in HEK293 cells after 3 mins by cAMP assay; assay type: functional, cell-based
Melanocortin receptor 3 [3] = target: T2, Melanocortin receptor 3 (Homo sapiens, UniProt P41968); assay: Displacement of [125I]-[Nle4,d-Phe7]-alpha-MSH from human MC3R expressed in HEK293 cells after 40 mins by gamma counting analysis; assay type: cell-based
T2 sequence (P41968 whole entry): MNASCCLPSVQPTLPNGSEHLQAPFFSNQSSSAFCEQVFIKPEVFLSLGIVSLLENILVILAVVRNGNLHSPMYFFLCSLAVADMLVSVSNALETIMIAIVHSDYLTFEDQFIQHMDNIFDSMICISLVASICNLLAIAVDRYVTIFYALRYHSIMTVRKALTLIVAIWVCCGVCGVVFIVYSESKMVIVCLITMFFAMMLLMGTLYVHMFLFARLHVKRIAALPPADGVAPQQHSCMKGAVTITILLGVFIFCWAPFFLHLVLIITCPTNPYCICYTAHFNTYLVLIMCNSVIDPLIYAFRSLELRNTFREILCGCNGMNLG

Melanocortin receptor 3 [4] = target: T2, Melanocortin receptor 3; assay: Agonist activity at human MC3R expressed in HEK293 cells after 3 mins by cAMP assay; assay type: functional, cell-based
Melanocortin receptor 5 [5] = target: T3, Melanocortin receptor 5 (Homo sapiens, UniProt P33032); assay: Displacement of [125I]-[Nle4,d-Phe7]-alpha-MSH from human MC5R expressed in HEK293 cells after 40 mins by gamma counting analysis; assay type: cell-based
T3 sequence (P33032 whole entry): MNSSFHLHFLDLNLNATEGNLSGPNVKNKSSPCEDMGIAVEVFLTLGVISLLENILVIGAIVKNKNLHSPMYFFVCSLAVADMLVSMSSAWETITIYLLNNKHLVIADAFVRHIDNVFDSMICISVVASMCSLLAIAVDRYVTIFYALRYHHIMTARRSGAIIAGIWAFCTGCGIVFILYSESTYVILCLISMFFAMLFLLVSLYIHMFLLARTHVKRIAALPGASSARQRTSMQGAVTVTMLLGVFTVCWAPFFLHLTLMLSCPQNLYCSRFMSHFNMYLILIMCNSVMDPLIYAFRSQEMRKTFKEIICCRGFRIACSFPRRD

Melanocortin receptor 5 [6] = target: T3, Melanocortin receptor 5; assay: Agonist activity at human MC5R expressed in HEK293 cells after 3 mins by cAMP assay; assay type: functional, cell-based
[7] = target: T1, Melanocyte-stimulating hormone receptor; assay: Displacement of [125I]-[Nle4,d-Phe7]-alpha-MSH from human MC1R expressed in HEK293 cells at 10 uM after 40 mins by gamma counting analysis relative to control; assay type: cell-based
How it was run: (§1)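 Binding efficiency = maximal % displacement of [125I]-NDP-α-MSH observed at 10 μM peptide; 0% displacement at 10 μM scored as no binding.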

[8] = target: T1, Melanocyte-stimulating hormone receptor; assay: Agonist activity at human MC1R expressed in HEK293 cells at 10 uM after 3 mins by cAMP assay relative to MT-2; assay type: functional, cell-based
How it was run: (§2)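 cAMP produced at a single 10 μM peptide concentration, expressed as % of the response to MT-II run as control; 0% accumulation reported as no activity.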

Melanocortin receptor 3 [9] = target: T2, Melanocortin receptor 3; assay: Displacement of [125I]-[Nle4,d-Phe7]-alpha-MSH from human MC3R expressed in HEK293 cells at 10 uM after 40 mins by gamma counting analysis relative to control; assay type: cell-based; how it was run: as §1
Melanocortin receptor 3 [10] = target: T2, Melanocortin receptor 3; assay: Agonist activity at human MC3R expressed in HEK293 cells at 10 uM after 3 mins by cAMP assay relative to MT-2; assay type: functional, cell-based; how it was run: as §2
Melanocortin receptor 5 [11] = target: T3, Melanocortin receptor 5; assay: Displacement of [125I]-[Nle4,d-Phe7]-alpha-MSH from human MC5R expressed in HEK293 cells at 10 uM after 40 mins by gamma counting analysis relative to control; assay type: cell-based; how it was run: as §1
Melanocortin receptor 5 [12] = target: T3, Melanocortin receptor 5; assay: Agonist activity at human MC5R expressed in HEK293 cells at 10 uM after 3 mins by cAMP assay relative to MT-2; assay type: functional, cell-based; how it was run: as §2
Melanocortin receptor 4 [13] = target: T4, Melanocortin receptor 4 (Homo sapiens, UniProt P32245); assay: Displacement of [125I]-[Nle4,d-Phe7]-alpha-MSH from human MC4R expressed in HEK293 cells after 40 mins by gamma counting analysis; assay type: cell-based
T4 sequence (P32245 whole entry): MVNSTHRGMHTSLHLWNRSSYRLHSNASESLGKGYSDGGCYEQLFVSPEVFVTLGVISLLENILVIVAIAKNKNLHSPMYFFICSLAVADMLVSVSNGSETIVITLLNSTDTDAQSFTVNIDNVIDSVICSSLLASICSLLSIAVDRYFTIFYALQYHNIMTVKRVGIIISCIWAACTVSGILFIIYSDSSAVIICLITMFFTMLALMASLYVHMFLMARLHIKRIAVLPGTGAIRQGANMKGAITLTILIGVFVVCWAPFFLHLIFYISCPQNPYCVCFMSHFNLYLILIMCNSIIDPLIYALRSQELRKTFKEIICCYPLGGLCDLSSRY

Melanocortin receptor 4 [14] = target: T4, Melanocortin receptor 4; assay: Agonist activity at human MC4R expressed in HEK293 cells after 3 mins by cAMP assay; assay type: functional, cell-based
Anolis carolinensis = assay: Induction of pigmentation effect in lizard at 3 ug/g, ip at 1 hr post dose; assay type: functional, organism-based
How it was run: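 Anolis carolinensis lizards, peptide dissolved in saline at 1 mM, single intraperitoneal dose of 3 μg/g body weight; vehicle-injected animals as control. Skin colour change versus pre-injection appearance scored visually and photographed, followed up to 24 h.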

Homo sapiens [15] = species: Homo sapiens; assay: Selectivity ratio of EC50 for human MC3R to EC50 for human MC1R
Homo sapiens [16] = species: Homo sapiens; assay: Selectivity ratio of EC50 for human MC4R to EC50 for human MC1R
Homo sapiens [17] = species: Homo sapiens; assay: Selectivity ratio of EC50 for human MC5R to EC50 for human MC1R

| Structure (SMILES) | IC50 [1] [nM] | EC50 [2] [nM] | IC50 (Melanocortin receptor 3 [3]) [nM] | EC50 (Melanocortin receptor 3 [4]) [nM] | IC50 (Melanocortin receptor 5 [5]) [nM] | EC50 (Melanocortin receptor 5 [6]) [nM] | %max [7] [%] | Activity [8] [%] | %max (Melanocortin receptor 3 [9]) [%] | Activity (Melanocortin receptor 3 [10]) [%] | %max (Melanocortin receptor 5 [11]) [%] | Activity (Melanocortin receptor 5 [12]) [%] | IC50 (Melanocortin receptor 4 [13]) [nM] | EC50 (Melanocortin receptor 4 [14]) [nM] | Ratio EC50 (Homo sapiens [15]) | Ratio EC50 (Homo sapiens [16]) | Ratio EC50 (Homo sapiens [17]) | Activity (Anolis carolinensis) |
| --- | --- | --- | --- | --- | --- | --- | --- | --- | --- | --- | --- | --- | --- | --- | --- | --- | --- | --- |
| CC(=O)N[C@@H](Cc1cnc[nH]1)C(=O)N[C@H](Cc1ccccc1)C(=O)N[C@@H](CCCNC(=N)N)C(=O)N[C@@H](Cc1c[nH]c2ccccc12)C(N)=O |  |  |  |  |  |  | 100 | 100 | 100 | 100 | 100 | 63 |  |  |  |  |  |  |
| CCCC[C@H](NC(=O)[C@@H](Cc1ccc2ccccc2c1)NC(=O)[C@H](Cc1cnc[nH]1)NC(C)=O)C(=O)N[C@@H](Cc1c[nH]c2ccccc12)C(N)=O (Ac-H[d2Nal][Nle]W-NH2) | > 1000 | 418 | > 1000 | 255 |  |  | 65 | 100 | 80 | 17 | 0 | 0 | > 1000 | 133 |  |  |  |  |
| CCCC[C@H](NC(=O)[C@@H](Cc1ccc(Cl)cc1)NC(=O)[C@H](Cc1cnc[nH]1)NC(C)=O)C(=O)N[C@@H](Cc1c[nH]c2ccccc12)C(N)=O (Ac-H[dPhe(4-Cl)][Nle]W-NH2) | 122 | 6.5 | > 1000 | 116 |  | 433 | 81 | 100 | 45 | 87 | 0 | 52 | > 1000 | 17 |  |  |  |  |
| CCCC[C@H](NC(=O)[C@@H](Cc1ccc(Br)cc1)NC(=O)[C@@H]1CCCN1C(C)=O)C(=O)N[C@@H](Cc1c[nH]c2ccccc12)C(N)=O (Ac-P[dPhe(4-Br)][Nle]W-NH2) | 80 | > 1000 | > 1000 | > 1000 |  |  | 30 | 39 | 76 | 23.1 | 0 | 0 | 10 |  |  |  |  |  |
| CCCC[C@H](NC(=O)[C@@H](Cc1ccc(C(F)(F)F)cc1)NC(=O)[C@@H]1CCCN1C(C)=O)C(=O)N[C@@H](Cc1c[nH]c2ccccc12)C(N)=O (Ac-P[dPhe(4-CF3)][Nle]W-NH2) |  |  | > 1000 |  |  |  | 0 | 0 | 33 | 0 | 0 | 0 | 2.1 |  |  |  |  |  |
| CCCC[C@H](NC(=O)[C@@H](Cc1ccc(Cl)cc1)NC(=O)[C@@H]1CCCN1C(C)=O)C(=O)N[C@@H](Cc1c[nH]c2ccccc12)C(N)=O (Ac-P[dPhe(4-Cl)][Nle]W-NH2) | 1.9 | 3 | > 1000 | > 1000 |  |  | 18 | 63 | 35 | 23.1 | 0 | 0 |  |  |  |  |  |  |
| CCCC[C@H](NC(=O)[C@@H](Cc1ccc(F)cc1)NC(=O)[C@@H]1CCCN1C(C)=O)C(=O)N[C@@H](Cc1c[nH]c2ccccc12)C(N)=O (Ac-P[dPhe(4-F)][Nle]W-NH2) | 0.74 | > 1000 | 46.8 | > 1000 |  |  | 28 | 46 | 35 | 56 | 0 | 0 |  |  |  |  |  |  |

Now from value to compound, other results behind:

| IC50 [1] [nM] | EC50 [2] [nM] | IC50 (Melanocortin receptor 3 [3]) [nM] | EC50 (Melanocortin receptor 3 [4]) [nM] | IC50 (Melanocortin receptor 5 [5]) [nM] | EC50 (Melanocortin receptor 5 [6]) [nM] | %max [7] [%] | Activity [8] [%] | %max (Melanocortin receptor 3 [9]) [%] | Activity (Melanocortin receptor 3 [10]) [%] | %max (Melanocortin receptor 5 [11]) [%] | Activity (Melanocortin receptor 5 [12]) [%] | IC50 (Melanocortin receptor 4 [13]) [nM] | EC50 (Melanocortin receptor 4 [14]) [nM] | Ratio EC50 (Homo sapiens [15]) | Ratio EC50 (Homo sapiens [16]) | Ratio EC50 (Homo sapiens [17]) | Structure (SMILES) | Activity (Anolis carolinensis) |
| --- | --- | --- | --- | --- | --- | --- | --- | --- | --- | --- | --- | --- | --- | --- | --- | --- | --- | --- |
| 105 | 4.3 | 63 | 7.1 | 109 | 3.9 |  |  |  |  |  |  |  |  |  |  |  | CC(=O)N[C@@H](Cc1cnc[nH]1)C(=O)N[C@H](Cc1ccccc1)C(=O)N[C@@H](CCCN=C(N)N)C(=O)N[C@@H](Cc1c[nH]c2ccccc12)C(N)=O |  |
| 50 | 52 | > 1000 | 120 | 46 | 37 | 42 | 100 | 15 | 100 | 44 | 48 | 65 | 928 |  |  |  | CCCC[C@H](NC(=O)[C@@H](Cc1ccccc1)NC(=O)[C@H](Cc1cnc[nH]1)NC(C)=O)C(=O)N[C@@H](Cc1c[nH]c2ccccc12)C(N)=O (Ac-H[dF][Nle]W-NH2) |  |
| 154 | 11 | 224 | 57 |  | > 1000 | 61 | 100 | 51 | 93 | 0 | 33 | 53 | 36 |  |  |  | CCCC[C@H](NC(=O)[C@@H](Cc1ccc(Br)cc1)NC(=O)[C@H](Cc1cnc[nH]1)NC(C)=O)C(=O)N[C@@H](Cc1c[nH]c2ccccc12)C(N)=O (Ac-H[dPhe(4-Br)][Nle]W-NH2) |  |
| 339 | 10 | 90 | 252 | 37 | > 1000 | 49 | 100 | 62 | 85 | 37 | 44 | 835 | 407 | 25 | 41 | > 100 | CCCC[C@H](NC(=O)[C@@H](Cc1ccc(C(F)(F)F)cc1)NC(=O)[C@H](Cc1cnc[nH]1)NC(C)=O)C(=O)N[C@@H](Cc1c[nH]c2ccccc12)C(N)=O (Ac-H[dPhe(4-CF3)][Nle]W-NH2) | Active |
| 243 | 25 | > 1000 | 315 |  |  | 33 | 100 | 13 | 100 | 0 | 0 | > 1000 | 280 |  |  |  | CCCC[C@H](NC(=O)[C@@H](Cc1ccc(F)cc1)NC(=O)[C@H](Cc1cnc[nH]1)NC(C)=O)C(=O)N[C@@H](Cc1c[nH]c2ccccc12)C(N)=O (Ac-H[dPhe(4-F)][Nle]W-NH2) |  |
|  |  | > 1000 |  |  |  | 0 | 0 | 65 | 0 | 0 | 0 |  |  |  |  |  | CCCC[C@H](NC(=O)[C@@H](Cc1ccccc1)NC(=O)[C@@H]1CCCN1C(C)=O)C(=O)N[C@@H](Cc1c[nH]c2ccccc12)C(N)=O (Ac-P[dF][Nle]W-NH2) |  |
